The source of these data is ChEMBL document CHEMBL5257137, “Inhibition of Thiamine Diphosphate-Dependent Enzymes by Triazole-Based Thiamine Analogues” (ACS Med Chem Lett, 2023).

pIC50, pKi: −log10 of the molar value.

The target in experiment [1] is T1, Pyruvate dehydrogenase E1 component subunit alpha, somatic form, mitochondrial (Sus scrofa, UniProt P29804).
T1 sequence (P29804 whole entry): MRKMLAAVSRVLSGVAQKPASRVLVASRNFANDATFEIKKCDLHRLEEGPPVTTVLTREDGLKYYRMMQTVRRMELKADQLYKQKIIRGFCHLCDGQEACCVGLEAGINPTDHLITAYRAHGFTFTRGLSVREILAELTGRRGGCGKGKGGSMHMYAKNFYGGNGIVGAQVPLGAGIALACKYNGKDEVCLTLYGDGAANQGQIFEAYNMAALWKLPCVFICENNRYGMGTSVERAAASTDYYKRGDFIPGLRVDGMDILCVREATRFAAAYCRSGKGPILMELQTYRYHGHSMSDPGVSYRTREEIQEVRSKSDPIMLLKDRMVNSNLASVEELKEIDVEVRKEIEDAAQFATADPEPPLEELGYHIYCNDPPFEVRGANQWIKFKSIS
Kind of experiment: Inhibition of porcine PDHc E1-subunit assessed as inhibition constant preincubated for 30 mins followed by pyruvate addition using 10 uM ThDP as substrate by microplate reader analysis.

In experiment [2] the target is T1, Pyruvate dehydrogenase E1 component subunit alpha, somatic form, mitochondrial. Kind of experiment: Inhibition of porcine PDHc E1-subunit assessed as DCPIP reduction preincubated for 30 mins followed by pyruvate addition using 10 uM ThDP as substrate by microplate reader analysis.
Experiment [3] concerns Escherichia coli. Kind of experiment: Inhibition of Escherichia coli OGDHc E1 subunit assessed as DCPIP reduction at 250 uM preincubated for 60 mins followed by […] addition using 50 uM ThDP as substrate by microplate reader analysis. The method, boiled down:
(§1)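 Single-point preliminary screen with compound at 250 μM and ThDP at 50 μM. Values are means of three technical replicates.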

Experiment [4] concerns Escherichia coli. As to the kind of experiment: Inhibition of Escherichia coli OGDHc E1 subunit assessed as DCPIP reduction at 250 uM preincubated for 60 mins followed by […] addition using 125 uM ThDP as substrate by microplate reader analysis.
For experiment [5], the system named is Aerococcus viridans. As to the kind of experiment: Inhibition of Aerococcus viridans pyruvate oxidase at 250 uM preincubated for 30 mins followed by pyruvate addition using 50 uM ThDP as substrate by microplate reader analysis. The method, boiled down:
as §1

Experiment [6] deals with Aerococcus viridans. As to the kind of experiment: Inhibition of Aerococcus viridans pyruvate oxidase at 250 uM preincubated for 30 mins followed by pyruvate addition using 125 uM ThDP as substrate by microplate reader analysis.
Experiment [7] relates to Plasmodium falciparum. Kind of experiment: Antiplasmodial activity against chloroquine-sensitive Plasmodium falciparum 3D7 infected in human erythrocyte assessed as inhibition of parasite proliferation in thiamine free medium by SYBR-Safe assay. In kind it is functional, organism-based. The conditions noted are these: 3D7, Erythrocyte. The method, boiled down:
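3D7 parasites in human erythrocytes cultured in thiamine-free medium with a range of compound concentrations. […] Means come from three independent experiments, each run in three technical replicates.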

In experiment [8] the test system is Plasmodium falciparum. As to the kind of experiment: Antiplasmodial activity against Plasmodium falciparum 3D7 infected in human erythrocyte assessed as intraerythrocytic growth inhibition in thiamine-free medium by [3H]-hypoxanthine incorporation assay. The experiment is classed as functional, organism-based. The note with it: 3D7, Erythrocyte.
In experiment [9] the test system is Plasmodium falciparum. Kind of experiment: Antiplasmodial activity against chloroquine-sensitive Plasmodium falciparum 3D7 infected in human erythrocyte assessed as inhibition of parasite proliferation in presence of 297uM thiamine by SYBR-Safe assay. The experiment is classed as functional, organism-based. The note with it: 3D7, Erythrocyte. A digest of the protocol:
(§2)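 P. falciparum 3D7-infected erythrocytes were exposed to compound in culture medium with added thiamine, 2.97 μM or 297 μM. Proliferation was read as parasite DNA by SYBR-Safe assay.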

The subject of experiment [10] is Plasmodium falciparum. Kind of experiment: Antiplasmodial activity against Plasmodium falciparum 3D7 infected in human erythrocyte assessed as intraerythrocytic growth inhibition in presence thiamine-rich medium by [3H]-hypoxanthine incorporation assay. The experiment is classed as functional, organism-based. The note with it: 3D7, Erythrocyte.
Experiment [11] has as its system Plasmodium falciparum. Kind of experiment: Antiplasmodial activity against chloroquine-sensitive Plasmodium falciparum 3D7 infected in human erythrocyte assessed as inhibition of parasite proliferation in presence of 2.97uM thiamine by SYBR-Safe assay. In kind it is functional, organism-based. The note with it: 3D7, Erythrocyte. A digest of the protocol: as §2

Consider `Cc1ncc(Cn2cc(CCCC(=O)NO)nn2)c(N)n1`, for which, in experiment [1], the pKi (as a rule, the negative decadic logarithm of the Ki, by convention in mol/L) was 7.35. For the same compound, in experiment [2], the pIC50 – broadly, the IC50 on a negative log10 scale, so that one unit is a factor of ten – is 5.05.
For `COc1ccc(-c2cn(CCCCc3cn(Cc4cnc(C)nc4N)nn3)nn2)cc1`, the inhibition in experiment [3], in [4], in experiment [5] and in experiment [6] was < 20% each time. In addition, the pIC50 in [2] was 5.22.
On to `COc1ccc(-c2cn(CCc3cn(Cc4cnc(C)nc4N)nn3)nn2)cc1`, for which the inhibition in [4], in experiment [5] and in experiment [6] was < 20% throughout.
For the compound `Cc1ncc(Cn2cc(CCn3cc(-c4ccc(F)cc4)nn3)nn2)c(N)n1`, the inhibition in experiment [4], in experiment [5] and in [6] was < 20% each time.
For `Cc1ncc(Cn2cc(CCn3cc(-c4ccccc4)nn3)nn2)c(N)n1`, the inhibition in experiment [4] and in experiment [6] was < 20% throughout.
As for `Cc1ncc(Cn2cc(CCCCn3cc(-c4ccc(F)cc4)nn3)nn2)c(N)n1`, the inhibition in experiment [3], in experiment [4], in [5] and in [6] was < 20% in each case.
For `Cc1ncc(Cn2cc(CCCCC(=O)NO)nn2)c(N)n1`, the negative logarithm of the Ki (pKi) in [1] was 7.40. Besides, the pIC50 in experiment [2] was 5.10; in experiment [7] it was 5.52.
In the case of `Cc1ncc(Cn2cc(CCCn3cc(-c4ccc(F)cc4)nn3)nn2)c(N)n1`, the inhibition in [3], in [4], in experiment [5] and in experiment [6] was < 20% each time.
On to `Cc1ncc(Cn2cc(CCCn3cc(-c4ccccc4)nn3)nn2)c(N)n1`, for which the inhibition in experiment [3], in experiment [4], in experiment [5] and in experiment [6] was < 20% each time.
As to `COc1ccc(-c2cn(CCCc3cn(Cc4cnc(C)nc4N)nn3)nn2)cc1`, the inhibition in experiment [3], in experiment [4], in experiment [5] and in [6] was < 20% throughout.
As to `Cc1ncc(C[n+]2csc(CCO)c2C)c(O)n1`, the pIC50 in experiment [8] was 4.96; in experiment [9] it was 2.26; in experiment [10], 5.28; in experiment [7], 4.96; in [11] it was 2.28.
For `Cc1ncc(Cn2cc(CCCCn3cc(-c4ccccc4)nn3)nn2)c(N)n1`, the inhibition in experiment [3], in [4], in experiment [5] and in [6] was < 20% in each case.
